According to ChEMBL document CHEMBL4184148 (Bioorg Med Chem Lett, 2017):

Legend:
[1] = molecular target: Receptor tyrosine-protein kinase erbB-4 (Homo sapiens) (UniProt Q15303); assay: Binding affinity to wild-type human partial length ERBB4 (L690 to K994 residues) expressed in Escherichia coli BL21 at 1 uM by Kinomescan method relative to control
[2] = molecular target: Serine/threonine-protein kinase 10 (Homo sapiens) (UniProt O94804); assay: Binding affinity to wild-type human partial length LOK (E16 to V314 residues) expressed in Escherichia coli BL21 at 1 uM by Kinomescan method relative to control
[3] = molecular target: Tyrosine-protein kinase JAK1 (Homo sapiens) (UniProt P23458); assay: Binding affinity to wild-type human partial length JAK1 JH2 pseudokinase domain (R537 to D855 residues) expressed in HEK293 cells at 1 uM by Kinomescan method relative to control; assay type: cell-based
[4] = molecular target: CDK4/Cyclin D3 (Homo sapiens) (UniProt P11802+P30281); assay: Binding affinity to wild-type human full length CDK4/cyclinD3 (M1 to E303 residues) expressed in HEK293 cells at 1 uM by Kinomescan method relative to control; assay type: cell-based
[5] = molecular target: Dual specificity mitogen-activated protein kinase kinase 5 (Homo sapiens) (UniProt Q13163); assay: Binding affinity to wild-type human partial length MEK5 (L98 to P448 residues) expressed in HEK293 cells at 1 uM by Kinomescan method relative to control; assay type: cell-based
[6] = molecular target: Rhodopsin kinase GRK7 (Homo sapiens) (UniProt Q8WTQ7); assay: Binding affinity to wild-type human full length GRK7 (M1 to L553 residues) expressed in HEK293 cells at 1 uM by Kinomescan method relative to control; assay type: cell-based
Outline: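 Run as one kinome-wide competition binding panel with each compound at a single fixed concentration. Results were plotted as a kinome-wide selectivity map.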

[7] = molecular target: Epidermal growth factor receptor (Homo sapiens) (UniProt P00533); assay: Binding affinity to human partial length EGFR E746-A750del mutant expressed in Escherichia coli BL21 at 1 uM by Kinomescan method relative to control
[8] = molecular target: Myosin-IIIa (Homo sapiens) (UniProt Q8NEV4); assay: Binding affinity to wild-type human partial length MYO3A (M1 to K338 residues) expressed in Escherichia coli BL21 at 1 uM by Kinomescan method relative to control
[9] = molecular target: Serine/threonine-protein kinase D2 (Homo sapiens) (UniProt Q9BZL6); assay: Binding affinity to wild-type human partial length PRKD2 (A519 to E838 residues) expressed in Escherichia coli BL21 at 1 uM by Kinomescan method relative to control
[10] = molecular target: Atypical kinase COQ8B, mitochondrial (Homo sapiens) (UniProt Q96D53); assay: Binding affinity to wild-type human full length ADCK4 (M1 to S544 residues) expressed in Escherichia coli BL21 at 1 uM by Kinomescan method relative to control
[11] = molecular target: Mitogen-activated protein kinase kinase kinase 5 (Homo sapiens) (UniProt Q99683); assay: Binding affinity to wild-type human partial length ASK1 (E648 to S964 residues) expressed in Escherichia coli BL21 at 1 uM by Kinomescan method relative to control
Outline: (§1)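 Kinome-wide competition binding panel run by an outside provider, with each compound tested at a single concentration. Activity is read against the kinase panel.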

[12] = molecular target: SRSF protein kinase 1 (Homo sapiens) (UniProt Q96SB4); assay: Binding affinity to wild-type human full length SRPK1 (M1 to S655 residues) expressed in Escherichia coli BL21 at 1 uM by Kinomescan method relative to control; outline: as §1
[13] = molecular target: Ribosomal protein S6 kinase alpha-4 (Homo sapiens) (UniProt O75676); assay: Binding affinity to wild-type human partial length C-terminal RPS6KA4 kinase domain 2 (M375 to T705 residues) expressed in HEK293 cells at 1 uM by Kinomescan method relative to control; assay type: cell-based
[14] = molecular target: Serine/threonine-protein kinase 35 (Homo sapiens) (UniProt Q8TDR2); assay: Binding affinity to wild-type human partial length STK35 (G182 to A534 residues) expressed in Escherichia coli BL21 at 1 uM by Kinomescan method relative to control
[15] = molecular target: Ephrin type-B receptor 4 (Homo sapiens) (UniProt P54760); assay: Binding affinity to wild-type human partial length EPHB4 (H585 to G892 residues) expressed in Escherichia coli BL21 at 1 uM by Kinomescan method relative to control
[16] = molecular target: Dual specificity protein kinase TTK (Homo sapiens) (UniProt P33981); assay: Binding affinity to wild-type human partial length TTK (N505 to V798 residues) expressed in Escherichia coli BL21 at 1 uM by Kinomescan method relative to control
[17] = molecular target: Serine/threonine-protein kinase PAK 5 (Homo sapiens) (UniProt Q9P286); assay: Binding affinity to wild-type human partial length PAK7 (Y400 to H719 residues) expressed in Escherichia coli BL21 at 1 uM by Kinomescan method relative to control
[18] = tested on: Tyrosine-protein kinase ABL1 (Homo sapiens), P00519 [F317L]; assay: Binding affinity to human non-phosphorylated ABL1 F317L mutant (S229 to K512 residues) expressed in HEK293 cells at 1 uM by Kinomescan method relative to control; assay type: cell-based
[19] = molecular target: Serine/threonine-protein kinase Sgk3 (Homo sapiens) (UniProt Q96BR1); assay: Binding affinity to wild-type human partial length SGK3 (M119 to L496 residues) expressed in HEK293 cells at 1 uM by Kinomescan method relative to control; assay type: cell-based
[20] = molecular target: Activin receptor type-2A (Homo sapiens) (UniProt P27037); assay: Binding affinity to wild-type human ACVR2A (V171 to T499 residues) expressed in Escherichia coli BL21 at 1 uM by Kinomescan method relative to control
[21] = molecular target: Serine/threonine-protein kinase Nek11 (Homo sapiens) (UniProt Q8NG66); assay: Binding affinity to wild-type human partial length NEK11 (M1 to E313 residues) expressed in HEK293 cells at 1 uM by Kinomescan method relative to control; assay type: cell-based
[22] = tested on: Tyrosine-protein kinase ABL1 (Homo sapiens), P00519 [H396P]; assay: Binding affinity to human non-phosphorylated ABL1 H396P mutant (S229 to K512 residues) expressed in HEK293 cells at 1 uM by Kinomescan method relative to control; assay type: cell-based
[23] = molecular target: Phosphatidylinositol 5-phosphate 4-kinase type-2 beta (Homo sapiens) (UniProt P78356); assay: Binding affinity to wild-type human full length PIP5K2B (M1 to T416 residues) expressed in Escherichia coli BL21 at 1 uM by Kinomescan method relative to control; outline: as §1
HEK293 = assay: Cytotoxicity against human HEK293 cells assessed as reduction in cell viability up to 33.3 uM after 72 hrs by CellTiter-Glo assay relative to control; assay type: cell-based; conditions: hek293, 72 h
Outline: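 Cells were treated across a dose-response range for 72 h, and viability was read by CellTiter-Glo luminescence. Measurements were made in triplicate and reported with standard error.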

[24] = molecular target: Epidermal growth factor receptor (Homo sapiens) (UniProt P00533); assay: Binding affinity to human partial length EGFR L747-T751del/Sins mutant expressed in Escherichia coli BL21 at 1 uM by Kinomescan method relative to control

Chain of Epidermal growth factor receptor (Homo sapiens) (P00533 whole entry, the tested form may be a part): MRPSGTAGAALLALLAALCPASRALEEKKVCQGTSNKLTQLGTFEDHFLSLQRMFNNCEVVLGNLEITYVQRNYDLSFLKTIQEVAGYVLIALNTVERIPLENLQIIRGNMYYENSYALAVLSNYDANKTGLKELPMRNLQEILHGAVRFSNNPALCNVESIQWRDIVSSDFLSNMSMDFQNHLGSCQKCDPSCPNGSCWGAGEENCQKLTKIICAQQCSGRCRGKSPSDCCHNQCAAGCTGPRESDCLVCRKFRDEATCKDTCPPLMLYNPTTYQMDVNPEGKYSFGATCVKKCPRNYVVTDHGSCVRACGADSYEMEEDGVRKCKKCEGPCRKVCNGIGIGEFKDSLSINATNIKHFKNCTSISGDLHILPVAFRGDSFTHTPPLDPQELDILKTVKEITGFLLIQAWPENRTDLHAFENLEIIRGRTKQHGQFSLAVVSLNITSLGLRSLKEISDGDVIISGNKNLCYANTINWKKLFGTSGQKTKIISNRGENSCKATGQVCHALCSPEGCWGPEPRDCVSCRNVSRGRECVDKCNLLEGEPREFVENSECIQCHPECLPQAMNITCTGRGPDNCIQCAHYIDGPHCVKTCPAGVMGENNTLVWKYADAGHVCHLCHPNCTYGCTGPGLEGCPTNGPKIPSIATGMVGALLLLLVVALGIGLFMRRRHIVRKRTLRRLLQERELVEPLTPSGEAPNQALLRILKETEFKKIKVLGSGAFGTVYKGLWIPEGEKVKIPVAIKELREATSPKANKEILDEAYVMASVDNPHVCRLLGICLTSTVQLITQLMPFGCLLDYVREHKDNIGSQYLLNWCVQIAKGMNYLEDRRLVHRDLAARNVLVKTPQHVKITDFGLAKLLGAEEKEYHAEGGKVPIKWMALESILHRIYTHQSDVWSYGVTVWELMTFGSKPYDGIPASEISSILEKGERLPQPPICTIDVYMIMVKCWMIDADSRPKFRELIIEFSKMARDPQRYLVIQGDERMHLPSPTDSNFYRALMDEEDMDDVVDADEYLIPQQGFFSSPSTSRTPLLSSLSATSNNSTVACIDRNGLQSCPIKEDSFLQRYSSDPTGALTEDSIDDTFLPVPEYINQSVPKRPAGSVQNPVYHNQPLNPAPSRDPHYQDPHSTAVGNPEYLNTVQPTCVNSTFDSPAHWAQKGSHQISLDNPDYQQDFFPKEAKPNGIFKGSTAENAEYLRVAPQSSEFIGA
Chain of Serine/threonine-protein kinase PAK 5 (Homo sapiens) (Q9P286 whole entry, looked up, the tested form may be a part): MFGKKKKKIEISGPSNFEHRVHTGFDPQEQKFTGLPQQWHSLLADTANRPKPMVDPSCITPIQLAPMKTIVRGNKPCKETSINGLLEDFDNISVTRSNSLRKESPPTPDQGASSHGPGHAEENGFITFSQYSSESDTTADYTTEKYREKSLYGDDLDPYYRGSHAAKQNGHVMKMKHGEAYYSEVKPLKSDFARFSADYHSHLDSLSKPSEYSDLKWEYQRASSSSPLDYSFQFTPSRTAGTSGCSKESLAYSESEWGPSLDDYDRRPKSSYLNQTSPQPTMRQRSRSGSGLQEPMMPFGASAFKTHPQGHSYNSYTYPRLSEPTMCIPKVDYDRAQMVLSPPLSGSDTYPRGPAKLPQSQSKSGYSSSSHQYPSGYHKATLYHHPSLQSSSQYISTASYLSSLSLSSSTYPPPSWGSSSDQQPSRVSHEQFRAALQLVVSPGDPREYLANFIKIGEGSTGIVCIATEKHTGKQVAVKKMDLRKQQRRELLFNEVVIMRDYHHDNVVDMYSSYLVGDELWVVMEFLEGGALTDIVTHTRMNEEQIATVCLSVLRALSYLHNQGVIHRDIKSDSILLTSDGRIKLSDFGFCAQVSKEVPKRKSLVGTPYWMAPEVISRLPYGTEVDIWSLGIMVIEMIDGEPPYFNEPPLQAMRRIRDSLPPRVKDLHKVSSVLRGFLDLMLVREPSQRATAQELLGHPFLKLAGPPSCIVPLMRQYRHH
Chain of Serine/threonine-protein kinase 35 (Homo sapiens) (Q8TDR2 whole entry, the tested form may be a part): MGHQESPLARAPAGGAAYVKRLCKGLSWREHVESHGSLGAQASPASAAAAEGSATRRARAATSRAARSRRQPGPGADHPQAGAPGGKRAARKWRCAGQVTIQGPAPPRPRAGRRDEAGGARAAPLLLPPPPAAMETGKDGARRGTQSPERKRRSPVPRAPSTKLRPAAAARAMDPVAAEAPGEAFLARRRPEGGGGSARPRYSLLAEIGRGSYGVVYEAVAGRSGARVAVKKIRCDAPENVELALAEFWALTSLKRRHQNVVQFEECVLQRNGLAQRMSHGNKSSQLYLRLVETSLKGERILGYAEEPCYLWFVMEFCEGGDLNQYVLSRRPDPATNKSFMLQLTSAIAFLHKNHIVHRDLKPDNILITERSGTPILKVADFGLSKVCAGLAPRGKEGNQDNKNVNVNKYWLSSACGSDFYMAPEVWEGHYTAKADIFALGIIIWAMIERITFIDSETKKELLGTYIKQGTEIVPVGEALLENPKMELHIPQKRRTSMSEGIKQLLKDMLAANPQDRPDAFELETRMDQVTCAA
Chain of Mitogen-activated protein kinase kinase kinase 5 (Homo sapiens) (Q99683 whole entry, the tested form may be a part): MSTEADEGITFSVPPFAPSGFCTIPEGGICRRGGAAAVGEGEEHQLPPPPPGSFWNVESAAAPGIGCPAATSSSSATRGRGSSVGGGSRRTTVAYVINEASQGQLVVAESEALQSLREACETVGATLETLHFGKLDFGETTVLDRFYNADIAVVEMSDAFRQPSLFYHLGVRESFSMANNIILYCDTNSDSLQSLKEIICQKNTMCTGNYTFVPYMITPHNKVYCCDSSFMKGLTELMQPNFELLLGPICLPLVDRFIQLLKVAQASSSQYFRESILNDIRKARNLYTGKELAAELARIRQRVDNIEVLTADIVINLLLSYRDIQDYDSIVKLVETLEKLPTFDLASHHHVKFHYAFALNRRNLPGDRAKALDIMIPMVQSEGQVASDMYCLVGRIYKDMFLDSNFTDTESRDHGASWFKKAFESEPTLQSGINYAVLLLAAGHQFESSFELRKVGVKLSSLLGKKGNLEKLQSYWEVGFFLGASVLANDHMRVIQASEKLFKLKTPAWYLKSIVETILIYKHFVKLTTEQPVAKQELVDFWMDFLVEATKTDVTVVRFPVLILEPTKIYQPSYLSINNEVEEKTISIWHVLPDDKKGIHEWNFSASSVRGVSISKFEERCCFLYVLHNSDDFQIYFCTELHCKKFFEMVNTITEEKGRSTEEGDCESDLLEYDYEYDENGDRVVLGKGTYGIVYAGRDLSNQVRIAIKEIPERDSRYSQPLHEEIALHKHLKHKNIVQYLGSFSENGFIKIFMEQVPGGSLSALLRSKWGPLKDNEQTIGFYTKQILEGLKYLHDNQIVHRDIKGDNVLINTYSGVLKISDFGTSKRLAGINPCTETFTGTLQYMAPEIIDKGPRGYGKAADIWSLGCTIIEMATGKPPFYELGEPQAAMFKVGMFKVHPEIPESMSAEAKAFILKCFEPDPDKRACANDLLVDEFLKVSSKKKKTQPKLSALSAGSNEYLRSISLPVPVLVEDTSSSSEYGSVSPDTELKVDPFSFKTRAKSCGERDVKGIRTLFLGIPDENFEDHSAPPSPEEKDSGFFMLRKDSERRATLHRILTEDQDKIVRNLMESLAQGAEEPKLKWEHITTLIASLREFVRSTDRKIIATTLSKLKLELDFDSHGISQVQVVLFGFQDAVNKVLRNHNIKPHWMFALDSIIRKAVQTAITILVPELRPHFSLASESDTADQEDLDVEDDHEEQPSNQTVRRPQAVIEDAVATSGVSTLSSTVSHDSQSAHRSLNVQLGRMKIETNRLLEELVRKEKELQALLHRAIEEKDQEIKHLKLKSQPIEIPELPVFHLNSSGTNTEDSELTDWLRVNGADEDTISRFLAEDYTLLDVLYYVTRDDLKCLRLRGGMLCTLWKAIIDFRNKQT
Chain of Dual specificity protein kinase TTK (Homo sapiens) (P33981 whole entry, the tested form may be a part): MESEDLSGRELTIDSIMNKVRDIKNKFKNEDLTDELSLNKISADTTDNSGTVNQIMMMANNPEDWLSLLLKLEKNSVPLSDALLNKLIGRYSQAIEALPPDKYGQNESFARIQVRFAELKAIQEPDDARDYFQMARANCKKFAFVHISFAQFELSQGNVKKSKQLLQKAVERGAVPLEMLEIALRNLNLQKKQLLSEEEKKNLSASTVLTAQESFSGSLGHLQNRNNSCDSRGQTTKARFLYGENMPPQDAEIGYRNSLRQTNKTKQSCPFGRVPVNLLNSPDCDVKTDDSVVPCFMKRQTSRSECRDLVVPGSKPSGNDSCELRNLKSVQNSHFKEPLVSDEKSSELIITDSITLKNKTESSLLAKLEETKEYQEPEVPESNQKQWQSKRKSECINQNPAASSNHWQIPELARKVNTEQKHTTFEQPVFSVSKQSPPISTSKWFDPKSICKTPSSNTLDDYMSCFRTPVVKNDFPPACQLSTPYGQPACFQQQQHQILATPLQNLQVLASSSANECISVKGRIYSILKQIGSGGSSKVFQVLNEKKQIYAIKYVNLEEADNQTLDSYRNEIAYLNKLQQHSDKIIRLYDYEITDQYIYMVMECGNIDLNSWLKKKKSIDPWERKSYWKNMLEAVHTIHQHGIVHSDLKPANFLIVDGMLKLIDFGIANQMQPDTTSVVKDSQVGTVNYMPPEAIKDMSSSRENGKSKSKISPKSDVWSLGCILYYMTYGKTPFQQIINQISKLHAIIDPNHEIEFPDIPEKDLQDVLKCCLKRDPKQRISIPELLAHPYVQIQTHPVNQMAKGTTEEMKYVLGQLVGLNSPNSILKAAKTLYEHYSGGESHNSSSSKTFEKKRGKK

SMILES	Activity [1] [%]	Activity [2] [%]	Activity [3] [%]	Activity [4] [%]	Activity [5] [%]	Activity [6] [%]	Activity [7] [%]	Activity [8] [%]	Activity [9] [%]	Activity [10] [%]	Activity [11] [%]	Activity [12] [%]	Activity [13] [%]	Activity [14] [%]	Activity [15] [%]	Activity [16] [%]	Activity [17] [%]	Activity [18] [%]	Activity [19] [%]	Activity [20] [%]	other results
CCC(=O)Nc1ccc(C(=O)Nc2ccc(Nc3ncc4c(n3)N(C)c3ccc(C)cc3C(=O)N4C)cc2)cc1	96	78	79	85	90	87	91	96	98	100	99	86	51	77	100	87	97	72	81	100	Activity [21]: 96%; Activity [22]: 62%; Activity [23]: 94%; Activity (HEK293): 50%; Activity [24]: 89%
C=CC(=O)Nc1ccc(C(=O)Nc2ccc(Nc3ncc4c(n3)N(C)c3ccc(C)cc3C(=O)N4C)cc2)cc1	96	100	100	100	99	93	100	94	98	100	100	89	96	96	95	86	100	90	79	100	Activity [21]: 100%; Activity [22]: 84%; Activity [23]: 83%; Activity (HEK293): 50%; Activity [24]: 81%
